Measurements as given in ChEMBL document CHEMBL3098077, “Discovery of novel antitumor dibenzocyclooctatetraene derivatives and related biphenyls as potent inhibitors of NF-κB signaling pathway” (Bioorg Med Chem, 2014).
Activity calls are given as the source filed them. No cut-off for these calls is given here.

Assays:
[1] = (§1) Inhibition of LPS-induced NF-kappaB activation in mouse RAW264.7 cells treated 30 mins before LPS challenge measured after 6 hrs by luciferase reporter gene assay; assay type: cell-based
Outline: (§2)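 RAW264.7 cells stably carrying an NF-κB-driven firefly luciferase reporter, seeded at 10^4 cells/well and attached overnight. Pretreated 30 min with compound, then stimulated with LPS 1 μg/mL for 6 h; cells lysed and luciferase activity measured. Compounds screened at 10 μM; those above 98% inhibition were tested at serial concentrations for IC50, alongside BAY 11-7082 as positive control.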

RAW264.7 [2] = experiment: Inhibition of LPS-induced NF-kappaB activation in mouse RAW264.7 cells at 20 uM treated 30 mins before LPS challenge measured after 6 hrs by luciferase reporter gene assay; assay type: cell-based
RAW264.7 [3] = experiment: Antinflammatory activity in mouse RAW264.7 cells assessed as inhibition of LPS-induced nitric oxide production at 20 uM treated 30 mins before LPS challenge measured after 18 hrs by Griess assay; assay type: functional, cell-based
Outline: (§3)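 RAW264.7 cells seeded in dishes, attached overnight, pretreated 30 min with compound (test compound at 0.6, 1.25 and 2.5 μM; reference inhibitor at 20 μM), then stimulated with LPS 1 μg/mL for 18 h. Medium collected and centrifuged; supernatant nitrite reacted with Griess reagents I and II, absorbance read at 540 nm as measure of NO.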

DU-145 = experiment: Cytotoxicity against human DU145 cells by SRB assay; assay type: functional
Outline: (§4)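 SRB growth assay; GI50 taken as molar concentration giving 50% tumor cell growth inhibition. Paclitaxel run as positive control. KBvin is a P-gp-expressing epidermoid carcinoma of the nasopharynx line.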

KB = experiment: Cytotoxicity against human KB cells by SRB assay; assay type: functional; outline: as §4
[4] = Cytotoxicity against human KBVIN cells by SRB assay; assay type: functional; outline: as §4
A549 = experiment: Cytotoxicity against human A549 cells by SRB assay; assay type: functional; outline: as §4
RAW264.7 [5] = experiment: as §1; assay type: cell-based; outline: as §2
RAW264.7 [6] = experiment: Inhibition of NF-kappaB-mediated IkappaBalpha degradation in LPS-induced mouse RAW264.7 cells treated 30 mins before LPS challenge measured after 15 mins by Western blot analysis; assay type: cell-based
Outline: (§5)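 RAW264.7 cells in dishes, attached overnight, pretreated 30 min with compound (test compound at 2.5, 5, 10 μM; reference inhibitor at 20 μM), then given LPS 1 μg/mL for 15 min. Total protein in RIPA buffer with protease/phosphatase inhibitors, used for IκB-α; nuclear extract used for p65. Western blot: SDS-PAGE, PVDF, primary antibody overnight at 4 °C, peroxidase secondary 1 h at room temperature, chemiluminescence.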

[7] = molecular target: Transcription factor p65 (Mus musculus) (UniProt Q04207); experiment: Inhibition of LPS-induced NF-kappaB p65 translocation into nucleus in mouse RAW264.7 cells treated 30 mins before LPS challenge measured after 15 mins by Western blot analysis; assay type: cell-based; outline: as §5
Chain of Transcription factor p65 (Mus musculus) (Q04207 whole entry): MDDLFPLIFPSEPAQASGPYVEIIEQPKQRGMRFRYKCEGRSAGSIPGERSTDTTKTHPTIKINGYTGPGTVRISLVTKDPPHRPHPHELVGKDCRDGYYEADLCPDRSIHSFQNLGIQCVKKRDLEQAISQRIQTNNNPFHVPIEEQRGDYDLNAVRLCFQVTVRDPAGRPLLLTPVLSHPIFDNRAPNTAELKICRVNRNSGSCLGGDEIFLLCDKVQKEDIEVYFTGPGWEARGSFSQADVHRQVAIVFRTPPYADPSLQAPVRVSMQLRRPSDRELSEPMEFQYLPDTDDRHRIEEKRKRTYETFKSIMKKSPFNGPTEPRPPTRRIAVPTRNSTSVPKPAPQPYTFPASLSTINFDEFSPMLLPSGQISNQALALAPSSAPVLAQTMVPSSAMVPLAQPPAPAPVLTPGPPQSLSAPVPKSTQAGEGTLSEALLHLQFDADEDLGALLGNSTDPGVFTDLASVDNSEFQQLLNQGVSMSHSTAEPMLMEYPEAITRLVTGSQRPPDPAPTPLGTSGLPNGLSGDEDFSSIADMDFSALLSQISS

RAW264.7 [8] = experiment: Inhibition of LPS-induced NF-kappaB activation in mouse RAW264.7 cells at 10 uM treated 30 mins before LPS challenge measured after 6 hrs by luciferase reporter gene assay; assay type: cell-based; outline: as §2
RAW264.7 [9] = experiment: Antinflammatory activity in mouse RAW264.7 cells assessed as inhibition of LPS-induced nitric oxide production at 2.5 uM treated 30 mins before LPS challenge measured after 18 hrs by Griess assay; assay type: functional, cell-based; outline: as §3

IC50 [1] [µM] | SMILES | GI50 (DU-145) [µM] | GI50 (KB) [µM] | GI50 [4] [µM] | GI50 (A549) [µM] | further results
1.72 | Cc1ccc(S(=O)(=O)/C=C/C#N)cc1 | – | – | – | – | inhibition (RAW264.7 [2]): Active; inhibition (RAW264.7 [3]): Active
1.02 | COc1cc2cc3c(=O)[nH]c(=O)c-3cc3ccccc3c2c(OC)c1OC | 2.34 | 2.67 | 2.07 | 2.31 | –
0.75 | COc1cc(/C=C(/C)[N+](=O)[O-])c(-c2ccccc2/C=C(/C)[N+](=O)[O-])c(OC)c1OC | – | – | – | – | –
1.61 | COc1c2c(cc(/C=C(\C)[N+](=O)[O-])c1-c1ccccc1/C=C(\C)[N+](=O)[O-])OCO2 | 5.02 | 13.1 | 12.3 | 4.02 | –
– | COC(=O)c1cc(OC)c(OC)c(OC)c1-c1ccccc1C=C(C#N)C#N | 21.9 | 36.2 | 20.6 | 42 | –
0.52 | COc1cc2cc3c(=O)[nH]c(=O)c-3cc3cc(OC)c(OC)c(OC)c3c2cc1OC | 11.3 | 10.1 | 10.8 | 10.1 | –
2.16 | COc1cc(/C=C(\C)[N+](=O)[O-])c(-c2c(/C=C(\C)[N+](=O)[O-])cc(OC)c(OC)c2OC)cc1OC | 6.75 | 13.5 | 7.22 | 5.23 | –
0.81 | COc1cc(/C=C(\C)[N+](=O)[O-])c(-c2ccccc2/C=C(\C)[N+](=O)[O-])c2c1OCO2 | 19.8 | 18 | 18.7 | 13.9 | –
0.52 | COc1cc2cc3c(=O)[nH]c(=O)c-3cc3cc4c(cc3c2c(OC)c1OC)OCO4 | 1.43 | 1.47 | 1.45 | 1.38 | inhibition (RAW264.7 [5]): Dose-dependent effect; inhibition (RAW264.7 [6]): Dose-dependent effect; inhibition [7]: Dose-dependent effect; inhibition (RAW264.7 [8]): Active; inhibition (RAW264.7 [9]): Active
– | CCOC(=O)/C(C#N)=C/c1cc2c(cc1-c1c(/C=C(\C#N)C(=O)OCC)cc(OC)c(OC)c1OC)OCO2 | > 22 | > 22 | > 22 | > 22 | –
4.16 | COc1cc(C=C(C#N)C#N)c(-c2c(C=C(C#N)C#N)cc(OC)c(OC)c2OC)cc1OC | 10.1 | 23.2 | 15.9 | 18 | –
1.72 | COc1cc(/C=C/[N+](=O)[O-])c(-c2cc3c(cc2/C=C/[N+](=O)[O-])OCO3)c(OC)c1OC | 9.09 | 5.49 | 8.6 | 8.95 | –
– | COc1cc(C=C(C#N)C#N)c(-c2cc3c(cc2C=C(C#N)C#N)OCO3)c(OC)c1OC | 19.7 | > 40 | > 40 | > 40 | –
– | COc1cc(C=C(C#N)C#N)c(-c2ccccc2C=C(C#N)C#N)c(OC)c1OC | > 40 | > 40 | > 40 | > 40 | –
1.61 | COC(=O)c1cc(OC)c(OC)c(OC)c1-c1ccccc1/C=C(\C)[N+](=O)[O-] | 6.56 | 6.95 | 6.17 | 6.2 | –
3.02 | CCOC(=O)/C(C#N)=C/c1ccccc1-c1c(/C=C(\C#N)C(=O)OCC)cc(OC)c(OC)c1OC | 8.08 | 6.53 | 8.45 | 7.02 | –
– | CC(=O)O[C@H]1C(=O)[C@@]2(C)[C@H]([C@H](OC(=O)c3ccccc3)[C@]3(O)C[C@H](OC(=O)[C@H](O)[C@@H](NC(=O)c4ccccc4)c4ccccc4)C(C)=C1C3(C)C)[C@]1(OC(C)=O)CO[C@@H]1C[C@@H]2O [PACLITAXEL] | 0.006 | 0.008 | 1.8 | 0.0076 | –
– | CCOC(=O)/C(C#N)=C/c1ccccc1-c1c(C(=O)OC)cc(OC)c(OC)c1OC | > 40 | > 40 | > 40 | > 40 | –
1.78 | COc1cc(/C=C/[N+](=O)[O-])c(-c2ccccc2/C=C/[N+](=O)[O-])c(OC)c1OC | 2.09 | 2.58 | 4.6 | 3.07 | –
– | COc1cc2c(c(OC)c1OC)-c1cc3c(cc1/C=C(C(=O)O)\C(C(=O)O)=C/2)OCO3 | > 20 | > 20 | > 20 | > 20 | –
3.75 | CCOC(=O)/C(C#N)=C/c1cc(OC)c(OC)cc1-c1c(/C=C(\C#N)C(=O)OCC)cc(OC)c(OC)c1OC | 13.1 | > 36 | 15.1 | 13.8 | –
0.9 | COc1cc(/C=C(\C)[N+](=O)[O-])c(-c2cc3c(cc2/C=C(\C)[N+](=O)[O-])OCO3)c(OC)c1OC | 1.51 | 0.72 | 1.27 | 0.87 | –
– | COC(=O)C1=C/c2cc(OC)c(OC)cc2-c2c(cc(OC)c(OC)c2OC)/C=C\1C(=O)OC | – | > 20 | > 20 | > 20 | inhibition (DU-145): inactive
– | COC(=O)C1=C/c2cc3c(cc2-c2c(cc(OC)c(OC)c2OC)/C=C\1C(=O)OC)OCO3 | – | 14 | 15.4 | 14.5 | –
